# Assay results collected from several papers.
# Compare with care: the assays were run in different laboratories.
# Target: Serine/threonine-protein kinase PAK 3 (PAK3, Homo sapiens, UniProt O75914)
Compound,read-out,technique,tested at,remaining binding [%]
CN([C@@H]1CCc2c(CC(=O)O)c3ccccc3n2C1)S(=O)(=O)c1ccc(F)cc1,cell-free assay,competition with immobilised ligand,1 µM,98
COc1cnc(Nc2cccc(S(N)(=O)=O)c2)nc1N1CCN(c2ccccc2)C(=O)C1,binding,competition with immobilised ligand,1 µM,75
CS(=O)(=O)NCC[C@H](NC(=O)c1cncc2c1cnn2-c1ccc(F)cc1)c1ccnc(S(C)(=O)=O)c1,cell-free assay,competition with immobilised ligand,1 µM,100
C[C@@H](c1ccc(-n2cnc3c(N)ncnc32)cc1)N1CCc2nn(C)c(Cc3ccccc3)c2C1=O,binding,competition with immobilised ligand,0.1 µM,71
Cc1c(NC(=O)c2cc(C(N)=O)nc3cc(F)ccc23)c(C(F)(F)F)nn1Cc1ccc(C(C)(C)C)cc1,cell-free assay,competition with immobilised ligand,1 µM,100
CCN1CCN(Cc2ccc(C(=O)Nc3ccc(C)c(Oc4ccc5c(c4)CC(=O)N5)c3)cc2C(F)(F)F)CC1,binding,competition with immobilised ligand,1 µM,98
C[C@@H]1CCN(c2nccc(-c3cnn4ncccc34)n2)C1,binding,,1 µM,85
O=C(NCCCN1CCOCC1)c1ccc(Nc2nccc(-c3cc4ccccc4s3)n2)cc1,binding,competition with immobilised ligand,1 µM,71
CC(=O)Nc1c(C(C)=O)c(=O)n(C)c2nc(-c3ccc(Cl)cc3Cl)c(-c3ccc(Cl)cc3)cc12,cell-free assay,competition with immobilised ligand,1 µM,100
COc1ncc2cc3ccccc3nc2c1C#N,cell-free assay,competition with immobilised ligand,5 µM,100
CN(C)c1nccc(-c2cnn3ncccc23)n1,binding,,1 µM,100
O=C(Nc1c[nH]nc1C(=O)NC1CCNCC1)c1cc(F)cc(F)c1,binding,competition with immobilised ligand,1 µM,98
FC(F)(F)Oc1cccc(-c2cnc3ccc(-c4ccncc4)nn23)c1,cell-free assay,competition with immobilised ligand,5 µM,100
c1cnn2ncc(-c3ccnc(N4CCC45COC5)n3)c2c1,binding,,1 µM,88
O=C(c1ccc(Nc2ncc(Cl)c(-c3cc4ccccc4s3)n2)cc1)N1CCC(N2CCCC2)CC1,binding,competition with immobilised ligand,1 µM,8.4
CN(c1nccc(-c2cnn3ncccc23)n1)C1CC1,binding,,1 µM,100
CC(=O)c1c(NS(C)(=O)=O)c2cc(-c3ccc(Cl)cc3)c(-c3ccc(Cl)cc3Cl)nc2n(C)c1=O,cell-free assay,competition with immobilised ligand,1 µM,100
F[C@@H]1CCN(c2nccc(-c3cnn4ncccc34)n2)C1,binding,,1 µM,100
COc1ccc2c(c1)O[C@H](c1ccc(OC)c(OC)c1)C[C@@H]2NC(=O)C1(c2ccc3c(c2)OC(F)(F)O3)CC1,cell-free assay,competition with immobilised ligand,1 µM,100
CN(CCCC(F)(F)F)c1nccc(-c2cnn3ncccc23)n1,binding,,1 µM,100
O=C(c1ccc(Nc2nccc(-c3cc4ccccc4s3)n2)cc1)N1CCC(N2CCCC2)CC1,binding,competition with immobilised ligand,1 µM,39
